# Bioassay records (PubChem BioAssay)
# STAT1 inh: inhibitors of IFN-gamma induced STAT1 signaling. inhibition, % at 5.5 µM. 200,000 compounds, 0.35% hits. NIH 3T3 STAT1-luciferase reporter, luminescence;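 active = inhibition above a set limit, the mean inhibition across all tested compounds plus 3 SD, cut at about 34% in these data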;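 note: 0% = IFN-gamma with DMSO and 100% = IFN-gamma with 300 µM nifuroxazide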
# APP 5'UTR act: APP 5'UTR luciferase reporter activation. SH-SY5Y APP 5'UTR luciferase reporter, luminescence; zero percent = DMSO vehicle wells. activation, % at 2 µM. 190,000 compounds, 1% hits. AID 1276;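 active = activation above a set limit, based on mean plus 3 SD of controls, cut at about 140% in these data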
# STAT3 blocker: reduces IL-6 driven STAT3 reporter signal; U3A cells, IL-6 STAT3-luciferase reporter, luminescence; host cell line lacks STAT1; inhibition, % at 5.5 µM; 190,000 compounds, 0.89% hits; AID 862;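 active = inhibition above the mean inhibition across all screened compounds plus 3 SD, cut at about 44% in these data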;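 note: 0% = DMSO only wells and 100% = 100 µM nifuroxazide control wells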
# NF-kB expr up: raises NF-kB expression in human neuronal cells; NF-kB reporter expression; hits give high values; fold change at 12.5 µM; 190,000 compounds, 1.6% hits; in the data active = fold change above about 3.3
# STAT3 activator: activators of IL-6 induced STAT3 signaling | U3A cells, IL-6 STAT3-luciferase reporter, luminescence; 100% = signal with IL-6 EC80 alone | activation (% of control), % at 5.6 µM | 190,000 compounds, 0.91% hits | AID 871;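 active = activation above the screen-wide mean of compound activation plus 3 SD, cut at about 130% in these data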;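 note: 0% = background luminescence of wells with medium and substrate only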
#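 Material: human STAT1-deficient U3A cells with stable STAT3-luciferase reporter / Probe or stimulus: IL-6 stimulus at 33 ng/mL final / Schedule: 1 h compound pre-exposure, 6 h IL-6 stimulation, 37 °C / Technique: luminescence / Read-out basis: percent of IL-6-only median luminescence / Control set: IL-6-only high control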
# STAT1 activator: activators of IFN-gamma induced STAT1 signaling; 200,000 compounds, 2.6% hits; NIH 3T3 STAT1-luciferase reporter, luminescence; 100% = IFN-gamma alone, no compound; activation (% of control), % at 5.5 µM;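 active = activation above the screen-wide mean activation plus 3 SD, cut at about 130% in these data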;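 note: raw ratio to IFN-gamma control signal so 100% means no change and 0% no light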
# STAT1 activ conf: STAT1 activation, confirmation assay. shares compounds with STAT1 activator. NIH 3T3 STAT1-luciferase reporter, IFN-gamma potentiation, luminescence; 100% = IFN-gamma EC80 alone, no compound. activation (% of control), % at 5.7 µM. 1,200 compounds, 97% hits. AID 1262;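 active = activation above a set limit carried over from the earlier primary STAT1 screen, cut at about 140% in these data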;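 note: simple ratio to median IFN-gamma plus DMSO wells so 0% means no light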
# NFkB act STAT1ct: NF-kappaB activation in STAT1 activator counter-screen. HEK293T NF-kB luciferase reporter, TNF-alpha stimulated, luminescence; 100% = TNF-alpha with vehicle only. 1,200 compounds, 43% hits. AID 1306. shares compounds with STAT1 activator. activation (% of control), % at 5.7 µM;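 active = activation above the mean of solvent-only control wells plus 3 SD, set per campaign, cut at about 130% in these data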;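 note: TNF-alpha given at a submaximal dose yielding about 80% of full reporter signal; values are well signal over median control so 100% means no change and 0% no light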
# STAT3 act STAT1c: activates human STAT3, counter-screen to STAT1 activators; 1,200 compounds, 46% hits; AID 1316; activation (% of control), % at 5.7 µM; U3A cells STAT3-luciferase reporter, IL-6, luminescence; cells lack STAT1; 100 = IL-6 alone, no compound effect; shares compounds with STAT1 activator;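 active = activation above the solvent-only control well mean plus 3 SD, set per plate batch, cut at about 110% in these data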;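 note: 0% = no luminescence and 100% = median IL-6 plus DMSO wells; higher means more STAT3 reporter activation so hits are non-selective activators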
# An asterisk follows results filed as active; · = no result given. Rows were chosen to be rich in hits. Some 4.9% of all compounds tested hit in one or more screens of this group.
SMILES,STAT1 inh,APP 5'UTR act,STAT3 blocker,NF-kB expr up,STAT3 activator,STAT1 activator,STAT1 activ conf,NFkB act STAT1ct,STAT3 act STAT1c
CCOc1ccc(NC(=O)C(CC(=O)O)Cc2ccccc2)cc1 (stereo not drawn),-1,17,3,1.1,97,101,·,·,·
Cc1cc(/C=C(\C#N)C(=O)NCc2cccs2)c(C)n1-c1ccccc1F,-56,115,-5,1.2,108,151*,169*,130,121*
Cc1cccc(/N=C/c2c(O)[nH]c3ccccc23)n1,-64,122,-8,3.4*,111,158*,171*,112,124*
Cc1ccc(Nc2ncc3c(n2)CC(C)(C)CC3=O)cc1,-90,158*,13,5.2*,94,179*,194*,139*,119*
CC1CC(C)CN(c2cc(N(C)CCO)c([N+](=O)[O-])c3nonc23)C1 (stereo not drawn),5,17,5,1.1,97,93,·,·,·
COc1ccc(C)cc1NC(=O)c1cc2ccccc2o1,-16,7,-28,1.3,131,114,·,·,·
Cc1cc2cc(CCNC(=O)c3cccs3)c(=O)[nH]c2cc1C,-57,98,-3,2,103,151*,176*,131,96
C=CCN(c1ccccc1Cl)S(=O)(=O)c1cccc(C(=O)NCCc2ccc(OC)cc2)c1,12,-4,-2,1.2,102,90,·,·,·
CS(=O)(=O)Nc1nnc(SCC(=O)N(c2ccccc2)c2ccccc2)s1,-1,4,-3,1.2,105,101,·,·,·
Cc1cc(C)n(-c2ccc(C(=O)Nc3nc4ccccc4s3)cc2)n1,-80,109,6,3.9*,100,174*,225*,141*,105
COc1ccc(-c2nc3ccccc3s2)cc1NC(C)=O,-78,154*,-19,2.4,115,173*,195*,130,119*
O=C(O)c1ccc(N/N=C/c2ccc(-c3ccccc3)cc2)cc1,-135,186*,16,10*,92,220*,321*,162*,106
N#CCC(=O)N1CCN(C=O)CC1,-2,16,3,1.3,103,102,·,·,·
CC(C)(C)c1ccc(NC(=O)Nc2ccc(F)cc2)cc1,-79,162*,11,4.2*,92,176*,213*,138*,126*
Cc1ccc2c(C)c(C(=O)Nc3cccnc3)oc2c1,-4,6,10,1.5,97,103,·,·,·
CC(=O)N1N=C(c2ccc(C)cc2)OC1c1ccc(C(C)C)cc1 (stereo not drawn),-73,116,-37,4.3*,133,166*,217*,146*,146*
Cc1cccc(N/C(N)=N/c2nc(C(F)(F)F)cc(=O)[nH]2)c1C,-2,3,-6,1,107,102,·,·,·
Cc1ccc(NC(=O)COc2ccccc2C=O)cc1Cl,-113,154*,-4,6.8*,107,200*,209*,137*,109
CC(C)NS(=O)(=O)c1ccc(OCC(=O)N2CCCC2)cc1,-6,13,9,0.97,95,110,·,·,·
O=C(O)c1ccc(N/N=C/c2ccc(F)c(F)c2)cc1,-68,159*,-16,5.3*,109,162*,211*,101,129*
Cc1ccc(C(=O)/C=C/C(=O)c2ccc(C)cc2)cc1,11,-67,-8,1.5,109,89,·,·,·
Cc1ccc(NC(=O)/C(Cl)=C/c2ccccc2)cc1C,-86,139*,23,9.1*,79,177*,230*,122,102
Cc1ccc(N=Cc2ccc(N(C)C)cc2)cc1,0,-4,1,1.2,103,100,·,·,·
O=[N+]([O-])c1cccc(N/N=C/c2cccc(O)c2O)c1,-9,-35,10,2.5,93,108,·,·,·
c1ccc(-c2nc3c(ccc4ccccc43)[nH]2)nc1,-72,111,-33,3.7*,131,173*,187*,120,130*
SMILES,STAT1 inh,APP 5'UTR act,STAT3 blocker,NF-kB expr up,STAT3 activator,STAT1 activator,STAT1 activ conf,NFkB act STAT1ct,STAT3 act STAT1c
CC(=O)CSc1ccc(C(=O)O)cn1,-14,15,-6,1.1,109,113,·,·,·
CCc1ccc(NC(=O)C(=S)NC2CCCCC2)cc1,-67,116,13,2.9,98,160*,200*,144*,113*
COCc1cc(CN2CCCC2)c(O)c2ncccc12,9,-20,12,0.67,96,92,·,·,·
N/C(=N\OC(=O)CC1CCCCC1)c1ccncc1,-7,-3,-2,1.4,106,105,·,·,·
CCN(C(=O)CN1CCN(S(=O)(=O)c2ccccc2C(F)(F)F)CC1)c1c(N)n(Cc2ccccc2)c(=O)[nH]c1=O,-4,10,8,1.2,100,103,·,·,·
COc1ccc(-n2c(C)cc(/C=C(\C#N)C(=O)NCc3ccco3)c2C)cc1,-13,17,-6,1,104,112,·,·,·
O=C(NC1CCCCC1)c1cccc(Cn2cc(Cl)cn2)c1,6,-15,3,1.3,103,94,·,·,·
COc1ccc2nc(NC(=O)c3ccccc3-c3ccccc3C(=O)O)sc2c1,-8,14,6,2.3,97,106,·,·,·
COc1ccccc1OCc1cc(-c2ccccc2)no1,-69,80,4,4.3*,106,161*,184*,138*,106
c1ccc(OCCSc2nnnn2-c2ccccc2)cc1,-66,170*,4,6.5*,100,160*,204*,123,117*
CCOc1ccccc1OCCCC(=O)Nc1sccc1C(N)=O,0,-3,6,0.91,98,100,·,·,·
COc1ccc(Cl)cc1-c1nc(N)nc(N(C)C)n1,10,-6,-4,1,101,91,·,·,·
CC(C)(C)c1nnc(SCC(=O)c2ccccc2)n(N)c1=O,6,11,2,1.2,100,94,·,·,·
COc1cc(SC)ccc1C(=O)Nc1ccc(C)cc1C,-60,116,-2,4*,104,153*,189*,131,106
